Assay results: ChEMBL document CHEMBL4382296, “Synthesis, Profiling, and in Vivo Evaluation of Cyclopeptides Containing N-Methyl Amino Acids as Antiplasmodial Agents” (ACS Med Chem Lett, 2019)
In brackets after ≈: the same amount, converted by molar mass. Activity calls are given as the source filed them. The calls are words filed in the database; no cut-off is given here. Where a SMILES comes first, the peptide text is derived from it. [ ]: non-standard residue; d: D form. The star is where a group is joined. Trt = c1ccc(C(c2ccccc2)(c2ccccc2)*)cc1; Sar = CNCC(=O)O; tBu = CC(C)(C)*

Legend:
Plasmodium falciparum [1] = assay: Antiplasmodial activity against chloroquine-resistant Plasmodium falciparum K1 infected in human erythrocytes assessed as reduction in [3H]hypoxanthine incorporation pretreated for 24 hrs followed by [3H]hypoxanthine addition and measured after 24 hrs by liquid scintillation counting method; format: functional, organism-based
In short: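 Chloroquine-resistant P. falciparum K1 in erythrocytes incubated with compound for 24 h; growth read as 3H-hypoxanthine incorporation; EC50 reported as mean ± SD of n = 2.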

[2] = Solubility of the compound in pH 7.4 phosphate buffered saline after 2 hrs by UV-HPLC analysis; format: physicochemical
In short: (§1)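 Solubility was measured in PBS pH 7.4 and at pH 1.0, in μM, n = 2.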

[3] = Solubility of the compound in pH 1 0.1M HCl after 2 hrs by UV-HPLC analysis; format: physicochemical; in short: as §1
Plasmodium falciparum [4] = assay: Anti-plasmodial activity against chloroquine-sensitive Plasmodium falciparum 3D7 infected in erythrocytes after 72 hrs by SYBR green dye based fluorescence assay; format: functional, organism-based; conditions: 3D7, 72 h
In short: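 P. falciparum 3D7 (drug-sensitive) grown in erythrocytes; growth read by SYBR Green fluorescence; EC50 reported as mean ± SD of n = 2.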

[5] = Selectivity index, ratio of IC50 for human HepG2 cells to EC50 for chloroquine-sensitive Plasmodium falciparum 3D7 infected in erythrocytes; format: toxicity, cell-based; conditions: read-out: Ratio IC50/EC50
In short: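 Selectivity index is HepG2 cytotoxicity IC50 divided by EC50 against drug-sensitive P. falciparum 3D7. Parasite EC50 came from a SYBR Green growth assay, with values as the mean of n = 2.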

[6] = n-Octanol/water partition coefficient, log D of compound at pH 7.4 by UV-HPLC analysis
[7] = Permeability of the compound in pH 7.4 phosphate buffered saline at 20 uM after 20 hrs by PAMPA; format: ADME; conditions: for Papp at 20 h, 20 µM: PAMPA, pH 7.4, read-out: permeability
In short: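 PAMPA giving experimental permeability Pe (×10–6 cm/s), n = 3. The limit of quantitation in the acceptor compartment was 0.02 or 0.03 μM.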

[8] = Selectivity index, ratio of IC50 for mouse J774 cells to EC50 for chloroquine-resistant Plasmodium falciparum K1 infected in human erythrocytes; format: toxicity, cell-based; conditions: read-out: Ratio IC50/EC50
Plasmodium berghei = assay: Antiplasmodial activity against exoerythrocytic-stage of Plasmodium berghei ANKA infected in human HepG2 cells expressing CD81 pretreated with cells for 18 hrs followed by parasite infection and measured after 48 hrs by brightglo-luminescence assay; format: functional, organism-based
Plasmodium falciparum [9] = assay: Plasmodicidal activity against Plasmodium falciparum 3D7A infected in CFDA-SE-labelled erythrocytes assessed as parasite killing at 10 times EC50 treated for 24 to 48 hrs following media refreshment for every 24 hrs by FACS analysis; format: functional, organism-based
In short: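 Viability was judged by the ability of drug-treated parasites to make new invasions of prestained human RBCs. New invasions were quantified by double-colorimetric FACS. Drug treatment used two time points to separate rapidly parasiticidal from moderate or slow acting agents.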

SMILES	EC50 (Plasmodium falciparum [1]) [nM]	EC90 (Plasmodium falciparum [1]) [nM]	solubility at 2 h [2] [µM]	solubility at 2 h [3] [µM]	EC50 (Plasmodium falciparum [4]) [nM]	selectivity ratio [5]	logD [6]	Papp at 20 h, 20 µM [7] [×10⁻⁶ cm/s]	selectivity ratio [8]	EC50 (Plasmodium berghei) [nM]	Activity (Plasmodium falciparum [9])	permeability ([7]; pampa, pH 7.4, 20 h, 20 µM, BLD = below limit of detection)
CN1CC(=O)N[C@@H](CSC(c2ccccc2)(c2ccccc2)c2ccccc2)C(=O)N(C)CC(=O)N[C@@H](CSC(c2ccccc2)(c2ccccc2)c2ccccc2)C(=O)N(C)CC(=O)N[C@@H](COC(C)(C)C)C1=O (cyclo(C(Trt)[Sar]C(Trt)[Sar]S(tBu)[Sar]))	0.13	4	0.18 (≈ 0.189 µg/mL)	0.74 (≈ 0.775 µg/mL)	1.4	> 180000	6.3	0.3	> 770000	–	–	–
CN1CC(=O)N[C@@H](CSC(c2ccccc2)(c2ccccc2)c2ccccc2)C(=O)N[C@@H](Cc2ccccc2)C(=O)N[C@@H](COC(C)(C)C)C(=O)N(C)CC(=O)N[C@@H](CSC(c2ccccc2)(c2ccccc2)c2ccccc2)C1=O (cyclo(C(Trt)FS(tBu)[Sar]C(Trt)[Sar]))	9	59	0.71 (≈ 0.798 µg/mL)	5.32 (≈ 5.98 µg/mL)	1.8	> 140000	8	0.2	> 11000	335	inactive	–
CN1CC(=O)N[C@@H](CSC(c2ccccc2)(c2ccccc2)c2ccccc2)C(=O)NCC(=O)N[C@@H](CSC(c2ccccc2)(c2ccccc2)c2ccccc2)C(=O)NCC(=O)N[C@@H](CCC(=O)O)C1=O (cyclo(C(Trt)GC(Trt)GE[Sar]))	–	–	–	–	5400	> 46	3.1	–	–	–	–	Bld
CCN(CC)CCCC(C)Nc1ccnc2cc(Cl)ccc12 (configuration not stated) [CHLOROQUINE]	470	–	–	–	–	–	–	–	–	–	–	–
C[C@@H](OC(C)(C)C)[C@@H]1NC(=O)CN(C)C(=O)[C@H](CSC(c2ccccc2)(c2ccccc2)c2ccccc2)NC(=O)CN(C)C(=O)[C@H](CSC(c2ccccc2)(c2ccccc2)c2ccccc2)NC(=O)CN(C)C1=O (cyclo(C(Trt)[Sar]C(Trt)[Sar]T(tBu)[Sar]))	0.04	1	0.55 (≈ 0.584 µg/mL)	0.38 (≈ 0.403 µg/mL)	1	> 250000	3.7	0.2	> 2.5e+06	18	inactive	–
CN1CC(=O)N[C@@H](CSC(c2ccccc2)(c2ccccc2)c2ccccc2)C(=O)N[C@@H](CSC(c2ccccc2)(c2ccccc2)c2ccccc2)C(=O)N(C)CC(=O)N[C@@H](COC(C)(C)C)C1=O (cyclo(C(Trt)C(Trt)[Sar]S(tBu)[Sar]))	–	–	0.12 (≈ 0.117 µg/mL)	0.21 (≈ 0.205 µg/mL)	–	–	7.7	2	–	–	–	–
C[C@H]1[C@H](OC(=O)CCC(=O)O)O[C@@H]2O[C@@]3(C)CC[C@H]4[C@H](C)CC[C@@H]1[C@@]24OO3 [ARTESUNATE]	3	–	–	–	5	–	–	–	–	–	–	–
